Results of several laboratories.
Target: Homeodomain-interacting protein kinase 4 (HIPK4, Homo sapiens, UniProt Q8NE63)
Read-out: enzyme activity
Mode: inhibitor
One construct used (Q8NE63 1-616): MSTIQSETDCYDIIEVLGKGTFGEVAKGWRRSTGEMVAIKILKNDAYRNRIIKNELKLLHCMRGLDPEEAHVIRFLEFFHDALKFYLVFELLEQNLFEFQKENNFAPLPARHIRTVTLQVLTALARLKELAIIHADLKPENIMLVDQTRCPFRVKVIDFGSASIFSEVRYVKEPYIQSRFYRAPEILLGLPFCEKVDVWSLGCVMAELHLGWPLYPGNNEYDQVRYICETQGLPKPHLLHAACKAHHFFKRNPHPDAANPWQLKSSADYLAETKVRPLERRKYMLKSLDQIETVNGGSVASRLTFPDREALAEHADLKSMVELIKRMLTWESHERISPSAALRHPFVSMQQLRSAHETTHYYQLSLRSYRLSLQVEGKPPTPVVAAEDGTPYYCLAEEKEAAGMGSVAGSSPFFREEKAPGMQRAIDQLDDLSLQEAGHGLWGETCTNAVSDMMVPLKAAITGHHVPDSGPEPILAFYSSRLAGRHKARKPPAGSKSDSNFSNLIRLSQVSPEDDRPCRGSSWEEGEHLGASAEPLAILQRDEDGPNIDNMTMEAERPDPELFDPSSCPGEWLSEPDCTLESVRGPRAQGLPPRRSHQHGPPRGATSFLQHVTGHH

| Structure (SMILES) | test | conditions | remaining activity [%] |
| --- | --- | --- | --- |
| CC(C)(C)c1nc(-c2cccc(NS(=O)(=O)c3c(F)cccc3F)c2F)c(-c2ccnc(N)n2)s1 | radiometric | 1 µM | 37 |
| O=C(O)c1ccc2c(c1)nc(NCCc1ccccc1)c1ncncc12 | radiometric | 1 µM | 29 |
| COc1cc(Cl)c(C(=O)N[C@@H](CN[C@H]2CC[C@@H](N)CC2)Cc2ccc(C#N)cc2)cc1-c1ccc(CN[C@H](C)c2ccc(C)cc2)o1 |  | 1 µM | 90 |
| O=C(O)c1ccc2c(c1)nc(NCc1ccccc1)c1ncncc12 | radiometric | 1 µM | 63 |
| CC(C)(C)c1nc2c(s1)c1nc(N)ncc1c1ccc(NS(=O)(=O)c3c(F)cccc3F)c(F)c12 | radiometric | 1 µM | 82 |
| Cc1ccc(C(=O)Nc2ccc(CN3CCN(C)CC3)c(C(F)(F)F)c2)cc1C#Cc1cnc2cccnn12 |  | 23.5 nM | 71 |
| O=C(Nc1cnn(-c2csc(C(=O)NC3COC3)c2)c1)Nc1ccccc1Cl |  | 5 µM | 100 |
| CC(C)(O)[C@H]1CC[C@H](Nc2ccc3ncc(-c4cccc(C(F)(F)F)c4)n3n2)CC1 |  | 1 µM | 23.6 |
| Cc1sc(C(=O)NC2COC2)cc1-n1cc(NC(=O)Nc2c(F)cccc2Cl)cn1 |  | 10 µM | 98.4 |
| O=C(O)c1ccc2c(c1)nc(Nc1ccccc1)c1ccncc12 | radiometric | 1 µM | -2 |
